In publication PMC8511081 (European journal of medicinal chemistry, 2021):
Entries after “also recorded” stand apart in the source; their conditions may differ.

Experiments:
[1] = target: T1, sGC (Homo sapiens, UniProt Q02153); assay type: biochemical; settings: 100 μM screening on Fe2+-sGC and Fe3+-sGC (Fig. 2)
T1 sequence (Q02153 1-619): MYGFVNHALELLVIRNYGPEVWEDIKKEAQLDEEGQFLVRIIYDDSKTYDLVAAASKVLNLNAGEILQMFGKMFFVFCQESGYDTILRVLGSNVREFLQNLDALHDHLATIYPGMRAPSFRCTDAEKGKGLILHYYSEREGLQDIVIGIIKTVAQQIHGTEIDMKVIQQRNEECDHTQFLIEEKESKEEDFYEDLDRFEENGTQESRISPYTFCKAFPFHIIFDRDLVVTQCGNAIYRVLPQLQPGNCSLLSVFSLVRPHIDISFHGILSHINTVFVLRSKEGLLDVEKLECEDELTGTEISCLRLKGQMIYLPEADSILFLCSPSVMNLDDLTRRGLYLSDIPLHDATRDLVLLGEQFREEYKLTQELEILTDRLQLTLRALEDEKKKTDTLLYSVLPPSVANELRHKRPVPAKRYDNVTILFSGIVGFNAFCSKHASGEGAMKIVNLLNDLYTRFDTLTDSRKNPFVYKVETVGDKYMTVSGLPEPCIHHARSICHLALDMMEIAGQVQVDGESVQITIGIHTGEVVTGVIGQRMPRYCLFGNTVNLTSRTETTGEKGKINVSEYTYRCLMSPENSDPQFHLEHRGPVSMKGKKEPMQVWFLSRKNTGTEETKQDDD
T1 sequence (Q02108 1-690 partner): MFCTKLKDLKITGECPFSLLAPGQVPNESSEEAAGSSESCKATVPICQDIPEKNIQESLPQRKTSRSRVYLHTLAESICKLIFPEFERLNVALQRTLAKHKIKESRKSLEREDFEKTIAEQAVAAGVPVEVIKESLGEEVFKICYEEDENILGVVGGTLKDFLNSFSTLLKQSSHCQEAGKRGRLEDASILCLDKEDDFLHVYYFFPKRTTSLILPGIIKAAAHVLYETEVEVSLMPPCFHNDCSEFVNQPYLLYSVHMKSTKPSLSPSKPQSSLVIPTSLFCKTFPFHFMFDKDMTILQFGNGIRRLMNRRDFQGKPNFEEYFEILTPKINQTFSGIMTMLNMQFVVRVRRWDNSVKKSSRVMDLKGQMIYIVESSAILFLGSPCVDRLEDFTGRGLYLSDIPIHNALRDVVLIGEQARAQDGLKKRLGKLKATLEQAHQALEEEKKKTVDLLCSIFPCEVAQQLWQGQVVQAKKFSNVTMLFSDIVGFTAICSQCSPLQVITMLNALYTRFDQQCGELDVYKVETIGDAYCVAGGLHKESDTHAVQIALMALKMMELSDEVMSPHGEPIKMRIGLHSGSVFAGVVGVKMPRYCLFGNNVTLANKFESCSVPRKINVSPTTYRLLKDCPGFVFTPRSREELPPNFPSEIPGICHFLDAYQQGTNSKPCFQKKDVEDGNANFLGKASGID
In short: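 Human α1/β1 sGC from Sf9 cells was purified on DEAE, Ni-agarose and gel filtration. The ferric form was made by adding 10 μM ODQ at pre-incubation. Then 15 min at 37 °C with 1 mM GTP/[α-32P]GTP; zinc carbonate stop; [32P]cGMP measured.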

[2] = target: T2, human sGC with ferrous heme (Fe2+-sGC) (Homo sapiens, UniProt Q02153); test: cGMP-forming activity of purified sGC with ferrous heme; assay type: biochemical; settings: 100 μM, Fig. 2A
T2 sequence (Q02153 1-619): T1 sequence (Q02153 1-619)
T2 sequence (Q02108 1-690 partner): T1 sequence (Q02108 1-690 partner)
In short: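 Ferrous-heme human α1/β1 sGC, expressed in Sf9 cells and purified through DEAE, Ni-agarose and Superdex 200. Reaction started at 37 °C with 1 mM GTP/[α-32P]GTP (~100000 cpm) for 15 min. Stopped by zinc carbonate precipitation; [32P]cGMP formed.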

[3] = target: T3, human sGC with ferric heme (Fe3+-sGC) (Homo sapiens, UniProt Q02153); test: cGMP-forming activity of purified sGC with ferric heme; assay type: biochemical; settings: for activation of Fe3+-sGC: 100 μM, Fig. 2B; for shape of the activation curve: dose-dependent activation of sGC with ferric heme, Fig. 3
T3 sequence (Q02153 1-619): T1 sequence (Q02153 1-619)
T3 sequence (Q02108 1-690 partner): T1 sequence (Q02108 1-690 partner)

[4] = tested on: sGC; settings: cited from earlier work

Row | SMILES | sGC activation [1] | shape of the activation curve [3] | activation of Fe3+-sGC [3] | further results
1 | Cc1ccc(C)c(OCC(=O)O)c1 [Compound 4a, 2-(2,5-dimethylphenoxy)acetic acid] | not conducive to sGC activation | – | – | –
2 | CCC(CCCOc1cc(C)ccc1C)C(=O)O (centres unmarked) [Compound 15a, 5-(2,5-dimethylphenoxy)-2-ethylpentanoic acid] | – | – | significantly hampered the activation | activation of Fe2+-sGC [2]: blocked the activation
3 | Cc1ccc(C)c(N(CCCC(C)(C)C(=O)O)C(=O)CCCCC(=O)O)c1 [Compound 10f, 6-((4-carboxy-4-methylpentyl)(2,5-dimethylphenyl)amino)-6-oxohexanoic acid] | – | – | weak, yet statistically significant activation | –
4 | O=C(O)CCCCN(CCc1ccccc1OCc1ccc(CCc2ccccc2)cc1)Cc1ccc(C(=O)O)cc1 [cinaciguat] | – | – | – | estimated EC50 [4]: low nanomolar range
5 | Cc1ccc(C)c(N(CCCC(C)(C)C(=O)O)C(=O)CCC(=O)O)c1 [Compound 10d, 5-(3-carboxy-N-(2,5-dimethylphenyl)propanamido)-2,2-dimethylpentanoic acid] | – | – | weak, yet statistically significant activation | –
6 | Cc1ccc(C(C)C)c(OCCCC(C)(C)C(=O)O)c1 [Compound 7c, 5-(2-isopropyl-5-methylphenoxy)-2,2-dimethylpentanoic acid] | activated both Fe^2+-sGC and Fe^3+-sGC; also recorded: well tolerated | bell-shaped curve | – | –
7 | Cc1ccc(C)c(N(CCCC(C)(C)C(=O)O)C(=O)CCCC(=O)O)c1 [Compound 10e, 5-(4-carboxy-N-(2,5-dimethylphenyl)butanamido)-2,2-dimethylpentanoic acid] | – | – | weak, yet statistically significant activation | –
8 | Cc1ccc(C)c(OCCCC(=O)O)c1 [Compound 4b, 4-(2,5-dimethylphenoxy)butanoic acid] | not conducive to sGC activation | – | – | –
9 | Cc1ccc(C)c(N(CCCC(C)(C)C(=O)O)C(=O)CCCCC(=O)N(CCCC(C)(C)C(=O)O)c2cc(C)ccc2C)c1 [Compound 11, 5,5’-(adipoylbis((2,5-dimethylphenyl)azanediyl))bis(2,2-dimethyl-pentanoic acid)] | activated both Fe^2+-sGC and Fe^3+-sGC; also recorded: exhibited sGC activation | typical S-shaped pattern | – | –

More lines, main results first:

Row | sGC activation [1] | shape of the activation curve [3] | SMILES | activation of Fe3+-sGC [3] | further results
10 | activated both Fe^2+-sGC and Fe^3+-sGC | typical S-shaped pattern | Cc1ccc(C)c(OCCCCCC(=O)O)c1 [Compound 4d, 6-(2,5-dimethylphenoxy)hexanoic acid] | diminished | activation of Fe2+-sGC [2]: tolerated
11 | activated both Fe^2+-sGC and Fe^3+-sGC | bell-shaped curve | CCCCCCC(CCCOc1cc(C)ccc1C)C(=O)O (centres unmarked) [Compound 15b, 2-(3-(2,5-dimethylphenoxy)propyl)octanoic acid] | – | –
12 | activated both Fe^2+-sGC and Fe^3+-sGC | typical S-shaped pattern | Cc1ccc(C)c(NCCCC(C)(C)C(=O)O)c1 [Compound 7a, 5-((2,5-dimethylphenyl)amino)-2,2-dimethylpentanoic acid] | – | –
13 | activated both Fe^2+-sGC and Fe^3+-sGC | typical S-shaped pattern | Cc1ccc(C)c(OCCCCC(=O)O)c1 [Compound 4c, 5-(2,5-dimethylphenoxy)pentanoic acid] | – | –
14 | does not activate sGC | – | O=C(O)CCCCCOc1ccccc1 [Compound 8b, 6-phenoxyhexanoic acid] | – | –
